Assay results published in ChEMBL document CHEMBL4043093, “2-Oxo-3, 4-dihydropyrimido[4, 5-d]pyrimidinyl derivatives as new irreversible pan fibroblast growth factor receptor (FGFR) inhibitors” (Eur J Med Chem, 2017).

Assays:
[1] = target: Ephrin type-B receptor 3 (Homo sapiens) (UniProt P54753); test: Inhibition of wild-type human partial length EPHB3 (Q599 to T928 residues) expressed in Escherichia coli BL21 assessed as residual activity at 1000 nM after 30 mins by Kinomescan method relative to control
[2] = target: Tyrosine-protein kinase CSK (Homo sapiens) (UniProt P41240); test: Inhibition of wild-type human full length CSK (M1 to L450 residues) expressed in Escherichia coli BL21 assessed as residual activity at 1000 nM after 30 mins by Kinomescan method relative to control
How it was run: (§1)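 Single-point screen at a fixed 1 µM, run within a 456-kinase DiscoveRx KINOMEscan panel. Each kinase's read-out is Percent Control, i.e. signal relative to a control without compound. Hits were scored by a Percent Control < 35 cut-off, and an S(35) selectivity score was calculated across the non-mutant kinases.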

[3] = system: Phosphatidylinositol 4,5-bisphosphate 3-kinase catalytic subunit alpha isoform (Homo sapiens), P42336 [C420R]; test: Inhibition of human partial length PIK3CA C420R mutant (R108 to N1068 residues) expressed in HEK293 cells assessed as residual activity at 1000 nM after 30 mins by Kinomescan method relative to control; format: cell-based
How it was run: (§2)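 KINOMEscan binding panel of 456 kinases, with the test compound at a single concentration of 1 µM. Read-out is Percent Control.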

[4] = target: Maternal embryonic leucine zipper kinase (Homo sapiens) (UniProt Q14680); test: Inhibition of wild-type human full length MELK (M1 to V651 residues) expressed in Escherichia coli BL21 assessed as residual activity at 1000 nM after 30 mins by Kinomescan method relative to control
How it was run: (§3)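 Single-concentration screen at 1 µM across a 456-kinase KINOMEscan panel. The read-out is Percent Control for each kinase.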

[5] = target: Serine/threonine-protein kinase PRP4 homolog (Homo sapiens) (UniProt Q13523); test: Inhibition of wild-type human partial length PRP4 (D657 to I1007 residues) expressed in Escherichia coli BL21 assessed as residual activity at 1000 nM after 30 mins by Kinomescan method relative to control
SW780 = test: Antiproliferative activity against human FGFR3-amplified SW780 cells after 5 days by SRB assay; details: SW780, 120 h
[6] = target: Mitogen-activated protein kinase 11 (Homo sapiens) (UniProt Q15759); test: Inhibition of wild-type human full length p38-beta (M1 to Q364 residues) expressed in Escherichia coli BL21 assessed as residual activity at 1000 nM after 30 mins by Kinomescan method relative to control
[7] = target: Serine/threonine-protein kinase TAO3 (Homo sapiens) (UniProt Q9H2K8); test: Inhibition of wild-type human partial length TAOK3 (M1 to T316 residues) expressed in HEK293 cells assessed as residual activity at 1000 nM after 30 mins by Kinomescan method relative to control; format: cell-based
[8] = target: Mitogen-activated protein kinase kinase kinase 13 (Homo sapiens) (UniProt O43283); test: Inhibition of wild-type human full length LZK (M1 to W966 residues) expressed in HEK293 cells assessed as residual activity at 1000 nM after 30 mins by Kinomescan method relative to control; format: cell-based; how it was run: as §3
[9] = system: Proto-oncogene tyrosine-protein kinase receptor Ret (Homo sapiens), P07949 [M918T]; test: Inhibition of human partial length RET M918T mutant (E713 to D1014 residues) expressed in Escherichia coli BL21 assessed as residual activity at 1000 nM after 30 mins by Kinomescan method relative to control; how it was run: as §1
[10] = target: Phosphorylase b kinase gamma catalytic chain, liver/testis isoform (Homo sapiens) (UniProt P15735); test: Inhibition of wild-type human partial length PHKG2 (M1 to W300 residues) expressed in Escherichia coli BL21 assessed as residual activity at 1000 nM after 30 mins by Kinomescan method relative to control
[11] = target: Serine/threonine-protein kinase STK11 (Homo sapiens) (UniProt Q15831); test: Inhibition of wild-type human full length LKB1 (M1 to Q433 residues) expressed in Escherichia coli BL21 assessed as residual activity at 1000 nM after 30 mins by Kinomescan method relative to control; how it was run: as §3
[12] = target: Phosphorylase b kinase gamma catalytic chain, skeletal muscle/heart isoform (Homo sapiens) (UniProt Q16816); test: Inhibition of wild-type human full length PHKG1 (M1 to Y387 residues) expressed in Escherichia coli BL21 assessed as residual activity at 1000 nM after 30 mins by Kinomescan method relative to control; how it was run: as §3
[13] = target: Dual specificity protein kinase CLK1 (Homo sapiens) (UniProt P49759); test: Inhibition of wild-type human full length CLK1 (M1 to I484 residues) expressed in Escherichia coli BL21 assessed as residual activity at 1000 nM after 30 mins by Kinomescan method relative to control; how it was run: as §1
[14] = system: Receptor-type tyrosine-protein kinase FLT3 (Homo sapiens), P36888 [R834Q]; test: Inhibition of human partial length FLT3 R834Q mutant (V592 to Y969 residues) expressed in HEK293 cells assessed as residual activity at 1000 nM after 30 mins by Kinomescan method relative to control; format: cell-based; how it was run: as §2
[15] = target: Receptor tyrosine-protein kinase erbB-2 (Homo sapiens) (UniProt P04626); test: Inhibition of wild-type human partial length ERBB2 (K646 to V1225 residues) expressed in HEK293 cells assessed as residual activity at 1000 nM after 30 mins by Kinomescan method relative to control; format: cell-based
[16] = system: Mast/stem cell growth factor receptor Kit (Homo sapiens), P10721 [D816H]; test: Inhibition of human partial length KIT D816H mutant (I571 to D952 residues) expressed in HEK293 cells assessed as residual activity at 1000 nM after 30 mins by Kinomescan method relative to control; format: cell-based; how it was run: as §2
[17] = target: LIM domain kinase 2 (Homo sapiens) (UniProt P53671); test: Inhibition of wild-type human full length LIMK2 (M1 to P638 residues) expressed in Escherichia coli BL21 assessed as residual activity at 1000 nM after 30 mins by Kinomescan method relative to control; how it was run: as §3
[18] = target: Mitogen-activated protein kinase 7 (Homo sapiens) (UniProt Q13164); test: Inhibition of wild-type human partial length ERK5 (M1 to A409 residues) expressed in Escherichia coli BL21 assessed as residual activity at 1000 nM after 30 mins by Kinomescan method relative to control
[19] = target: Uncharacterized serine/threonine-protein kinase SBK3 (Homo sapiens) (UniProt P0C264); test: Inhibition of wild-type human partial length SgK110 (L22 to R329 residues) expressed in Escherichia coli BL21 assessed as residual activity at 1000 nM after 30 mins by Kinomescan method relative to control
[20] = target: Dual specificity tyrosine-phosphorylation-regulated kinase 2 (Homo sapiens) (UniProt Q92630); test: Inhibition of wild-type human full length DYRK2 (M1 to S528 residues) expressed in HEK293 cells assessed as residual activity at 1000 nM after 30 mins by Kinomescan method relative to control; format: cell-based; how it was run: as §3
Dual specificity tyrosine-phosphorylation-regulated kinase 2 (Homo sapiens), sequence (Q92630 whole entry, the tested form may be a part): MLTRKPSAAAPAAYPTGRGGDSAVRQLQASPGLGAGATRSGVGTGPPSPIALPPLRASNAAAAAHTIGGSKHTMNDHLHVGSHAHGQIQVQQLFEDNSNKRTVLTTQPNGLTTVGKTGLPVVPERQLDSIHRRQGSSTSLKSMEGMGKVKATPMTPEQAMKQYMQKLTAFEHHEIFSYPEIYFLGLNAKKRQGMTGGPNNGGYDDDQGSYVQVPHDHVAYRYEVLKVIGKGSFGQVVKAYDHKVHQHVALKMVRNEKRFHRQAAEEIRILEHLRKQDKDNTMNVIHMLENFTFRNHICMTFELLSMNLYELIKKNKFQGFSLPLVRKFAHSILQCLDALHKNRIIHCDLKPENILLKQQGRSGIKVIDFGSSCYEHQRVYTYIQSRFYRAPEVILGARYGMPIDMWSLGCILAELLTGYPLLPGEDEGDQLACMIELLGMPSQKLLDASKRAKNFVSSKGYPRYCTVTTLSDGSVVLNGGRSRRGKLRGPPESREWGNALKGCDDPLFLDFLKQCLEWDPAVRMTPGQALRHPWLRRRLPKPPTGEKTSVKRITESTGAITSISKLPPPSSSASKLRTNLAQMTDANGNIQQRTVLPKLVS

Phosphorylase b kinase gamma catalytic chain, skeletal muscle/heart isoform (Homo sapiens), sequence (Q16816 whole entry, looked up, the tested form may be a part, canonical isoform): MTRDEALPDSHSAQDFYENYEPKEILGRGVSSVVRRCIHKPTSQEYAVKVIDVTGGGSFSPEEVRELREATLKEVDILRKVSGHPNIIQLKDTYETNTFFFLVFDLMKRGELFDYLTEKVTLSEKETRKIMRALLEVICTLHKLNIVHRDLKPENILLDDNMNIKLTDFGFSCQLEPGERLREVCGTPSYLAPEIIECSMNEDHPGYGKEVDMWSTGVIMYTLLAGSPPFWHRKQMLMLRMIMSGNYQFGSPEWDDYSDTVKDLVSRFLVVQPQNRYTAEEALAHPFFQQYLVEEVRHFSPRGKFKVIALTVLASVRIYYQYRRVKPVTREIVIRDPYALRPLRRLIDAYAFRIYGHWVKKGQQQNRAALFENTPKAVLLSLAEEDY
Serine/threonine-protein kinase TAO3 (Homo sapiens), sequence (Q9H2K8 whole entry, the tested form may be a part): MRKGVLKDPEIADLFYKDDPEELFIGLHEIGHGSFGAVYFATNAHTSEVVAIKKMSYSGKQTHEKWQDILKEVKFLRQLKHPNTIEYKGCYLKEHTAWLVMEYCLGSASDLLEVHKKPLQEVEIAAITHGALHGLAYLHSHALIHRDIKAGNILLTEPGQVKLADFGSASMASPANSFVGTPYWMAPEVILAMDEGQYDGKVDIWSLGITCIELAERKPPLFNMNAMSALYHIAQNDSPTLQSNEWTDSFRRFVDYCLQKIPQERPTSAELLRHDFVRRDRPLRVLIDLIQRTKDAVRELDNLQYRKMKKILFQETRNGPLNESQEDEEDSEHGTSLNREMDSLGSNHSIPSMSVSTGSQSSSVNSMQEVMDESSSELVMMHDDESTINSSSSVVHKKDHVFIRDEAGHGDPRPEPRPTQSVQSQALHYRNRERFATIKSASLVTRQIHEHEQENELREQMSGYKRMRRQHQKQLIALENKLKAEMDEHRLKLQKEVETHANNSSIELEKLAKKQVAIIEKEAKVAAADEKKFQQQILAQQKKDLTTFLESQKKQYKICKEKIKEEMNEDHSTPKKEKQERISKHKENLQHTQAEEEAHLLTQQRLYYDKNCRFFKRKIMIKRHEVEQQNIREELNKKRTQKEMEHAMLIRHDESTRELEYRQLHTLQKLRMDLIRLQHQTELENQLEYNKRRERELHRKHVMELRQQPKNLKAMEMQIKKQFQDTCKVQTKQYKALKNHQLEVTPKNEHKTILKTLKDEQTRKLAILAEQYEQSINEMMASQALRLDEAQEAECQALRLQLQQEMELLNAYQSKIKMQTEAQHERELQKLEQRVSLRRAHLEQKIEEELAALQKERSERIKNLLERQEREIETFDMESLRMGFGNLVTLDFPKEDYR
Mitogen-activated protein kinase 7 (Homo sapiens), sequence (Q13164 2-816 limits assumed): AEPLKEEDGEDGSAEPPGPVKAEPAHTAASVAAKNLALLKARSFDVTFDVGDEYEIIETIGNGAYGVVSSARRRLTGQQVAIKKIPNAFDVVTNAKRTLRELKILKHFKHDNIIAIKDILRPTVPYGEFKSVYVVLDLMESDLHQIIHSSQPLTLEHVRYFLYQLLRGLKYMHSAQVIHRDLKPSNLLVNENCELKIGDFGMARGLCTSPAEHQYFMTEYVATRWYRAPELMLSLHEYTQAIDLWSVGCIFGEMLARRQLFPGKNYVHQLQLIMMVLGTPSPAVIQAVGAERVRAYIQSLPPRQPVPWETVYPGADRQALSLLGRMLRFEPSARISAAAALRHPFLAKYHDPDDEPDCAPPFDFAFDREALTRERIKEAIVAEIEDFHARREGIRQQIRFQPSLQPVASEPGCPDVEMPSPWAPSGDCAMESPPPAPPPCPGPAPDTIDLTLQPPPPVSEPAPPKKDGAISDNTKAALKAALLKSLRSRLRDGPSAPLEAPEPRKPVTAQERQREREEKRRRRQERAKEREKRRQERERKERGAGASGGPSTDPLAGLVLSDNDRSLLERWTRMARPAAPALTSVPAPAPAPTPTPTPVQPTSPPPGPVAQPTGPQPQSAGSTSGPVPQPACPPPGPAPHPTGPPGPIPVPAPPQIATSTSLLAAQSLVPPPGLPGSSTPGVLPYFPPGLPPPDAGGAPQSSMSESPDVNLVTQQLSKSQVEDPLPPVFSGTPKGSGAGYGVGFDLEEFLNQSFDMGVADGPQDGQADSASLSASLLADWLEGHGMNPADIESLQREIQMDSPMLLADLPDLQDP
Ephrin type-B receptor 3 (Homo sapiens), sequence (P54753 whole entry, the tested form may be a part): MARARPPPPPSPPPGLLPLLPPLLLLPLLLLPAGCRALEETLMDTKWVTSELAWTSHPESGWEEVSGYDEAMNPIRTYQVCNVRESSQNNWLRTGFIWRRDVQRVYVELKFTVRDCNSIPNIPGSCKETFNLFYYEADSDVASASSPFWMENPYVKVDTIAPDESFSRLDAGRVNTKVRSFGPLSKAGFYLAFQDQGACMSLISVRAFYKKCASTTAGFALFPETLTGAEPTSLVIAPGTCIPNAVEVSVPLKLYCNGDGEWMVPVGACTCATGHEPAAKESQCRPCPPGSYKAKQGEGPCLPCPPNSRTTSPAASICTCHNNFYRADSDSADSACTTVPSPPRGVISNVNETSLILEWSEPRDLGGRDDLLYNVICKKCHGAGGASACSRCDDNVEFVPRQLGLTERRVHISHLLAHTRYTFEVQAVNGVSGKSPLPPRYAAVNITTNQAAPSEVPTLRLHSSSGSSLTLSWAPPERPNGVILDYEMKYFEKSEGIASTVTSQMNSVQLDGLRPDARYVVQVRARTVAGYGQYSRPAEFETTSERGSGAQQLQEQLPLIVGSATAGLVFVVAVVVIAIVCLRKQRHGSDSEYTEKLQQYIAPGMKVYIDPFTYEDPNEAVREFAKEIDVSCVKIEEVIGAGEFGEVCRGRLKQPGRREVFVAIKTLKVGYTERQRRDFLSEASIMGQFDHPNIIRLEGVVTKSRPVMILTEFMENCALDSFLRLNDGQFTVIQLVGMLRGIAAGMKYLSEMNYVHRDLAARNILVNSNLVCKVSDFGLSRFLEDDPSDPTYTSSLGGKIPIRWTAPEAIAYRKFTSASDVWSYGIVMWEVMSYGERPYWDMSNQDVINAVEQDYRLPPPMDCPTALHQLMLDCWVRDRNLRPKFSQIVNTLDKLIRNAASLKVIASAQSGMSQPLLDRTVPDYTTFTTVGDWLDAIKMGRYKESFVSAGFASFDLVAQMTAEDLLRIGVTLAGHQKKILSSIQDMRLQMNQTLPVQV
Phosphorylase b kinase gamma catalytic chain, liver/testis isoform (Homo sapiens), sequence (P15735 whole entry, the tested form may be a part, canonical isoform): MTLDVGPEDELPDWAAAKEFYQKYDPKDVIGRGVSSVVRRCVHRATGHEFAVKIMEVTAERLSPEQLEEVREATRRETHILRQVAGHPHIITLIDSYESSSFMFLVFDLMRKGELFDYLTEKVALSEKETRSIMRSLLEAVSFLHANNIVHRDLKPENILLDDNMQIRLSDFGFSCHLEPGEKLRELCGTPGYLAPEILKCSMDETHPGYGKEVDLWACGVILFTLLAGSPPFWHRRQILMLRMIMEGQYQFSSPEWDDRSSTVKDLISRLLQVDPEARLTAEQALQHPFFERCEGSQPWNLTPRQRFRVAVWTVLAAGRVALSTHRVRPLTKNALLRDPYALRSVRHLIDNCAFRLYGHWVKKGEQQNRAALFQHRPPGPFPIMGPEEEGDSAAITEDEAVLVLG
Serine/threonine-protein kinase STK11 (Homo sapiens), sequence (Q15831 whole entry, the tested form may be a part, canonical isoform): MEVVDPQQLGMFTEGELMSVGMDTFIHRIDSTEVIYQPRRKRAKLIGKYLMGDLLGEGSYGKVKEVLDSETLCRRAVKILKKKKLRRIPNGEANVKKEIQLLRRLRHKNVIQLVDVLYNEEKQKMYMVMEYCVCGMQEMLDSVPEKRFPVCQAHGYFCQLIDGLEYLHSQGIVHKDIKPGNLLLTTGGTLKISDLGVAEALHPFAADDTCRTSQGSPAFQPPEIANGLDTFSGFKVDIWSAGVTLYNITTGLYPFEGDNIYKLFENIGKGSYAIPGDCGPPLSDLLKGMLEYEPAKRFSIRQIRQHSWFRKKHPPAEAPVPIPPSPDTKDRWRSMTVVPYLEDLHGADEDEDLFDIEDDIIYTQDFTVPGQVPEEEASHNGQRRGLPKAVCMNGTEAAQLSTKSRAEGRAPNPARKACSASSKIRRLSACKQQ
Uncharacterized serine/threonine-protein kinase SBK3 (Homo sapiens), sequence (P0C264 whole entry, the tested form may be a part): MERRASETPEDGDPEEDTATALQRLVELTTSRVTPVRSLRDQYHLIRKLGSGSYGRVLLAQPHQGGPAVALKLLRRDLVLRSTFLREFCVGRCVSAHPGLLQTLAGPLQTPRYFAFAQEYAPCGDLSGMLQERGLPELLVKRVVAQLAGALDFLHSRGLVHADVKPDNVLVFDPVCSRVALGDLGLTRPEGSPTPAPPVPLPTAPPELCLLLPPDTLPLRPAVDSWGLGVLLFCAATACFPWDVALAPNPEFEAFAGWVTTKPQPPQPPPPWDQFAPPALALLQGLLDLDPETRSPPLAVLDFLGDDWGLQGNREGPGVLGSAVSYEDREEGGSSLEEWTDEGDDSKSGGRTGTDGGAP

COc1cc(OC)c(Cl)c(N2Cc3cnc(Nc4ccc(F)cc4)nc3N(C3CCN(C(=O)/C=C/CN(C)C)CC3)C2=O)c1Cl
Activity [1]: 100% | Activity [2]: 100% | Activity [3]: 100% | Activity [4]: 100% | Activity [5]: 92% | IC50 (SW780): 16.1 nM | Activity [6]: 87% | Activity [7]: 36% | Activity [8]: 100% | Activity [9]: 7.1% | Activity [10]: 98% | Activity [11]: 100% | Activity [12]: 92% | Activity [13]: 100% | Activity [14]: 96% | Activity [15]: 96% | Activity [16]: 66% | Activity [17]: 100% | Activity [18]: 49% | Activity [19]: 100% | Activity [20]: 100%
